The values that follow come from ChEMBL document CHEMBL1125248, “Synthesis and anticancer activity of various 3'-deoxy pyrimidine nucleoside analogues and crystal structure of 1-(3-deoxy-beta-D-threo-pentofuranosyl)cytosine” (1991).

What all share (type): functional
One test concerns P388. In words: Effective dose to inhibit the replication of P388 cell line in vitro. Conditions: Mus musculus, read-out: ED50 (the source's name). An outline of the steps:
(§1)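 Murine L1210, P388 and S-180 cells grown as suspension cultures in Fischer's medium with 10% horse serum at 37 °C under 5% CO2. Various concentrations added to exponentially growing cells at 2 × 10⁴ cells/mL. Cells counted against drug-free controls after 24, 48 and 72 h. ED50 (50% inhibition of replication) estimated from dose-response curves of at least two independent experiments.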

A further test has as its system L1210. In words: Effective dose to inhibit the replication of L1210 cell line in vitro. Conditions: Mus musculus, read-out: ED50 (the source's name). An outline of the steps:
as §1

A further test deals with CCRF S-180. In words: Effective dose to inhibit the replication of S180 cell line in vitro. Conditions: Mus musculus, read-out: ED50 (the source's name). In short, it runs like this: as §1
The next test has as its system CCRF-CEM. Description: Inhibit the replication of CCRF-CEM cell line in vitro. Conditions: Homo sapiens, read-out: ED50 (the source's name). In short, it runs like this:
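Human CCRF-CEM lymphoblastic leukemia cells held in suspension in RPMI medium with 10% horse serum, 37 °C, humidified 5% CO2. Test agent at various concentrations added to exponential-phase cultures (2 × 10⁴ cells/mL). Cell numbers compared with untreated cultures at 24, 48 and 72 h. 50% replication-inhibiting concentration read from dose-response curves, at least two independent experiments.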

`Nc1ccn([C@@H]2O[C@H](CO)C[C@H]2O)c(=O)n1`: the EC50 amounted to 2.5 µM in the test with P388, 5 µM with L1210, 15 µM in the test on CCRF S-180 and 25 µM in the test with CCRF-CEM.
As to `CC(=O)O[C@H]1C[C@@H](CO)O[C@H]1n1ccc(N)nc1=O`, the EC50 is 2 µM in the test with P388, 5 µM with L1210, 20 µM in the test on CCRF S-180 and 3 µM with CCRF-CEM.
As for `Nc1nc(=O)n([C@@H]2O[C@H](CO)C[C@H]2O)cc1I`, the EC50 in the test on P388, in the test with L1210, with CCRF S-180 and in the test on CCRF-CEM was over 100 µM each time.
With `Nc1ccn([C@@H]2O[C@H](CO)C[C@@H]2O)c(=O)n1`, the EC50 in the test on P388 was found to be 5 µM; in the test with L1210, 10 µM; with CCRF S-180, 34 µM; with CCRF-CEM, 2 µM.
On the same counts, the results for `O=c1ccn([C@@H]2O[C@H](CO)C[C@H]2O)c(=O)[nH]1` are 25 µM, 50 µM, over 100 µM and over 100 µM.
For `CC(=O)OC[C@@H]1C[C@H](O)[C@H](n2ccc(N)nc2=O)O1` the same measures were 3 µM, 3 µM, 13 µM and 0.4 µM.
On the same counts, the results for `O=c1[nH]c(=O)n([C@@H]2O[C@H](CO)C[C@H]2O)cc1Br` are over 100 µM, over 100 µM, over 100 µM and over 100 µM.
As to `CC(=O)Nc1ccn([C@@H]2O[C@H](COC(C)=O)C[C@@H]2OC(C)=O)c(=O)n1`, the EC50 was over 100 µM with P388, over 100 µM with L1210, over 100 µM with CCRF S-180 and 23 µM in the test on CCRF-CEM.
For `O=c1[nH]c(=O)n([C@@H]2O[C@H](CO)C[C@@H]2O)cc1Br`, the EC50 with P388, in the test with L1210, in the test with CCRF S-180 and with CCRF-CEM was over 100 µM in each case.
Take `CC(=O)Nc1ccn([C@@H]2O[C@H](CO)C[C@@H]2OC(C)=O)c(=O)n1`: the EC50 with P388, in the test on L1210, in the test with CCRF S-180 and in the test with CCRF-CEM was over 100 µM in each case.
`O=c1ccn([C@@H]2O[C@H](CO)C[C@@H]2O)c(=O)[nH]1`: the EC50 with P388, in the test on L1210, with CCRF S-180 and in the test on CCRF-CEM was over 100 µM throughout.
On to `CC(=O)OC[C@@H]1C[C@H](OC(C)=O)[C@H](n2ccc(N)nc2=O)O1`, for which the EC50 is 10 µM in the test on P388, 20 µM in the test with L1210, 30 µM with CCRF S-180 and 1 µM in the test with CCRF-CEM.
On to `Nc1ccn([C@@H]2O[C@H](CO)[C@@H](O)[C@@H]2O)c(=O)n1` [CYTARABINE], for which the EC50 in the test with P388 turned out to be 0.02 µM; with L1210, 0.05 µM; with CCRF S-180, 0.2 µM; in the test on CCRF-CEM it was 0.005 µM.
As to `Nc1nc(=O)n([C@@H]2O[C@H](CO)C[C@H]2O)cc1Br`, the EC50 in the test with P388, in the test with L1210, in the test on CCRF S-180 and with CCRF-CEM was over 100 µM throughout.
On to `O=c1[nH]c(=O)n([C@@H]2O[C@H](CO)C[C@@H]2O)cc1Cl`, for which the EC50 in the test on P388, in the test on L1210, in the test with CCRF S-180 and in the test with CCRF-CEM was over 100 µM throughout.
Take `O=c1[nH]c(=O)n([C@@H]2O[C@H](CO)C[C@@H]2O)cc1I`: the EC50 with P388, in the test on L1210, in the test on CCRF S-180 and in the test on CCRF-CEM was over 100 µM each time.
